Source: ChEMBL document CHEMBL1127837, “6,9-Bis[(aminoalkyl)amino]benzo[g]isoquinoline-5,10-diones. A novel class of chromophore-modified antitumor anthracene-9,10-diones: synthesis and antitumor evaluations” (J Med Chem, 1994)
In brackets after ≈: the same amount, converted by molar mass. Several values for one entry are separate records, joined by “and”; a condition that tells them apart may be missing. Equal entries are not always repeated.

How the values were obtained:
Mus musculus [1] = assay: The compound was tested for antitumor activity against P388 murine leukemia at 18 (mg/kg/day) dose; type: functional
Summary of the method: (§1)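 P388 cells kept by serial ip passage (10^5 cells) in DBA2 male mice. CD2F1 mice inoculated iv with 10^6 cells on day 0. Drug given iv on days 1, 4 and 7. Daily observation for toxicity and survival over 60 days. Median survival time per group, expressed as %T/C = MST treated/MST control × 100.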

Mus musculus [2] = assay: The compound was tested for antitumor activity against P388 murine leukemia at 22 (mg/kg/day) dose; 1/8 toxic deaths/total no of mice; type: ADME, organism-based; conditions: in vivo
Mus musculus [3] = assay: The compound was tested for antitumor activity against P388 murine leukemia at 18 (mg/kg/day) dose; 1/40 toxic deaths/total no of mice; type: ADME, organism-based; conditions: in vivo
Mus musculus [4] = assay: The compound was tested for antitumor activity against P388 murine leukemia at 60 (mg/kg/day) dose; type: functional; summary of the method: as §1
Mus musculus [5] = assay: The compound was tested for antitumor activity against P388 murine leukemia at 27 (mg/kg/day) dose;7/55 toxic deaths/total no of mice; type: ADME, organism-based; conditions: in vivo
Mus musculus [6] = assay: The compound was tested for antitumor activity against P388 murine leukemia at 8 (mg/kg/day) dose; type: functional; summary of the method: as §1
Mus musculus [7] = organism: Mus musculus; assay: (§2) The compound was tested for antitumor activity against P388 murine leukemia by measuring maximum tolerated dose; type: ADME, organism-based; conditions: in vivo
Summary of the method: (§3)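 CD2F1 mice were given 10^6 P388 cells iv, followed by iv treatment on days 1, 4 and 7 after transplantation. Mice were observed daily for toxicity and survival for 60 days. The value is the maximum tolerated dose, taken as LD10, or else the maximum dose administered.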

Mus musculus [8] = assay: The compound was tested for antitumor activity against P388 murine leukemia at 22 (mg/kg/day) dose; type: functional; summary of the method: as §1
L1210 = assay: Tested in vitro for inhibitory activity against L1210 murine leukemia; type: functional, cell-based; conditions: Mus musculus
Summary of the method: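 L1210 suspension cells grown in McCoy's 5A with 10% horse serum, 10% CO2, 37 °C. Drug dissolved in water and added to 10^5 cells/tube at final 0.01, 0.1, 1 and 10 µg/mL.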

Mus musculus [9] = assay: The compound was tested for antitumor activity against P388 murine leukemia at 8(mg/kg/day) dose; 0/8 toxic deaths/total no of mice; type: ADME, organism-based; conditions: in vivo
Mus musculus [10] = assay: The compound was tested for antitumor activity against P388 murine leukemia at 40 (mg/kg/day) dose; 25/37 toxic deaths/total no of mice; type: ADME, organism-based; conditions: in vivo
Mus musculus [11] = assay: The compound was tested for antitumor activity against P388 murine leukemia at 60 (mg/kg/day) dose; 15/16 toxic deaths/total no of mice; type: ADME, organism-based; conditions: in vivo
Mus musculus [12] = assay: The compound was tested for antitumor activity against P388 murine leukemia at 27 (mg/kg/day) dose; type: functional; summary of the method: as §1
Mus musculus [13] = assay: The compound was tested for antitumor activity against P388 murine leukemia at 12(mg/kg/day) dose; 0/16 toxic deaths/total no of mice; conditions: in vivo
Mus musculus [14] = assay: The compound was tested for antitumor activity against P388 murine leukemia at 12 (mg/kg/day) dose; type: functional; summary of the method: as §1
Mus musculus [15] = assay: The compound was tested for antitumor activity against P388 murine leukemia at 40 (mg/kg/day) dose; type: functional; summary of the method: as §1
LoVo = assay: Tested in vitro for cytotoxic activity against Human colon Adenocarcinoma sensitive cell line (LoVo); type: functional, cell-based
Summary of the method: (§4)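 LoVo and doxorubicin-resistant LoVo/Dx colon cells grown in Ham's F12 with 10% fetal calf serum, glutamine, vitamins and Hepes at 37 °C. 2.5 × 10^5 cells/mL plated and preincubated 24 h, then exposed to drug for 144 h. MTT read-out at 570 nm. IC50 (µg/mL) derived; resistance index = IC50 resistant / IC50 sensitive line.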

P388 = assay: Tested for antitumor activity against P388 murine leukemia; type: functional, Mus musculus; summary of the method: as §1
[16] = as §2; type: ADME, organism-based; conditions: mouse, in vivo; read-out: LD10; summary of the method: as §3
[17] = Resistance index is the ratio of IC50 of resistant cell line/IC50 of sensitive cell line; type: functional; summary of the method: as §4
LoVo/DX (Homo sapiens) = assay: Tested in vitro for cytotoxic activity against Doxorubicin resistant Human colon Adenocarcinoma cell line
Mus musculus [18] = assay: The compound was tested for antitumor activity against P388 murine leukemia at 3 (mg/kg/day) dose; 12/132 -no. of toxic deaths/no. of mice; type: ADME, organism-based; conditions: in vivo
Mus musculus [19] = assay: The compound was tested for antitumor activity against P388 murine leukemia at 4 (mg/kg/day) dose; 43/48 -no. of toxic deaths/no. of mice; type: ADME, organism-based; conditions: in vivo
Mus musculus [20] = assay: The compound was tested for antitumor activity against P388 murine leukemia at 2 (mg/kg/day) dose; 0/82 -no. of toxic deaths/no. of mice; type: ADME, organism-based; conditions: in vivo
Mus musculus [21] = organism: Mus musculus; assay: The compound was tested for antitumor activity against P388 murine leukemia by measuring median survival time of treated mice/median survival time of control x 100; type: functional

With `Cl.NCCNc1ccc(NCCN)c2c1C(=O)c1ccncc1C2=O` the T/C (Mus musculus [1]) was 206%, the Toxic deaths (Mus musculus [2]) was 1 and the Toxic deaths (Mus musculus [3]) was 1. For the same compound, the T/C (Mus musculus [4]) was 36%, the Toxic deaths (Mus musculus [5]) was 7 and the T/C (Mus musculus [6]) was 162%. It also gave a maximum tolerated dose (Mus musculus [7]) of 27 mg/kg/day, a T/C (Mus musculus [8]) of 250% and an IC50 (L1210) of 0.01 µg/mL. It also gave a Toxic deaths (Mus musculus [9]) of 0, a Toxic deaths (Mus musculus [10]) of 25 and a Toxic deaths (Mus musculus [11]) of 15. The T/C (Mus musculus [12]) was 230%, the Toxic deaths (Mus musculus [13]) was 0 and the T/C (Mus musculus [14]) was 194%. It also gave a T/C (Mus musculus [15]) of 128%.
`CN(C)CCNc1ccc(NCCN(C)C)c2c1C(=O)c1cc[n+]([O-])cc1C2=O` showed an IC50 (LoVo) of 0.44 µg/mL (≈ 1.11 µM), a T/C (P388) of 122% and an MTD [16] of 40 mg/kg/day. For the same compound, the Ratio [17] was 6 and the IC50 (LoVo/DX (Homo sapiens)) was 2.6 µg/mL (≈ 6.54 µM).
For `NCCNc1ccc(NCCN)c2c1C(=O)c1cc[n+]([O-])cc1C2=O`, the IC50 (LoVo) was 7.3 µg/mL (≈ 21.4 µM), the T/C (P388) was 200% and the MTD [16] was 60 mg/kg/day. It also gave a Ratio [17] of 10 and an IC50 (LoVo/DX (Homo sapiens)) of 62.6 µg/mL (≈ 183 µM).
With `O=C1c2c(O)ccc(O)c2C(=O)c2c(NCCNCCO)ccc(NCCNCCO)c21` [MITOXANTRONE] the IC50 (LoVo) was 0.009 µg/mL (≈ 0.0202 µM), the T/C (P388) was 172% and 138% and the Toxic deaths (Mus musculus [18]) was 12. For the same compound, the LD10 (Mus musculus [7]) was 2 mg/kg/day and 4 mg/kg/day, the MTD [16] was 3 mg/kg/day and the Ratio [17] was 28. The Toxic deaths (Mus musculus [19]) was 43, the IC50 (LoVo/DX (Homo sapiens)) was 0.25 µg/mL (≈ 0.562 µM) and the IC50 (L1210) was 0.009 µg/mL (≈ 0.0202 µM). For the same compound, the Toxic deaths (Mus musculus [20]) was 0 and the T/C (Mus musculus [21]) was 196%.
`COCCNCCNc1ccc(NCCNCCOC)c2c1C(=O)c1ccncc1C2=O` gave an IC50 (L1210) of 0.44 µg/mL (≈ 0.997 µM).
Work on `CCCNCCNc1ccc(NCCNCCC)c2c1C(=O)c1ccncc1C2=O` yielded an IC50 (LoVo) of 0.2 µg/mL (≈ 0.488 µM), a Ratio [17] of 14 and an IC50 (LoVo/DX (Homo sapiens)) of 2.8 µg/mL (≈ 6.84 µM). For the same compound, the IC50 (L1210) was 0.04 µg/mL (≈ 0.0977 µM).
`CC(C)NCCNc1ccc(NCCNC(C)C)c2c1C(=O)c1ccncc1C2=O` showed an IC50 (LoVo) of 0.3 µg/mL (≈ 0.733 µM), a Ratio [17] of 11 and an IC50 (LoVo/DX (Homo sapiens)) of 3.4 µg/mL (≈ 8.3 µM). The IC50 (L1210) was 0.03 µg/mL (≈ 0.0733 µM).
`CCN(CC)CCNc1ccc(NCCN(CC)CC)c2c1C(=O)c1ccncc1C2=O` gave an IC50 (LoVo) of 0.29 µg/mL (≈ 0.663 µM), a T/C (P388) of 122% and an MTD [16] of 60 mg/kg/day. It also gave a Ratio [17] of 2.4, an IC50 (LoVo/DX (Homo sapiens)) of 0.69 µg/mL (≈ 1.58 µM) and an IC50 (L1210) of 0.06 µg/mL (≈ 0.137 µM).
For `CNCCNc1ccc(NCCNC)c2c1C(=O)c1ccncc1C2=O.Cl`, the IC50 (LoVo) was 0.08 µg/mL, the T/C (P388) was 189% and the MTD [16] was 8 mg/kg/day. The Ratio [17] was 36 and the IC50 (LoVo/DX (Homo sapiens)) was 2.9 µg/mL.
In the case of `NCCCNc1ccc(NCCCN)c2c1C(=O)c1ccncc1C2=O`, the IC50 (LoVo) is reported as 2.1 µg/mL (≈ 5.94 µM), the T/C (P388) is reported as 155% and the MTD [16] is reported as 40 mg/kg/day. For the same compound, the Ratio [17] was 26, the IC50 (LoVo/DX (Homo sapiens)) was 54.5 µg/mL (≈ 154 µM) and the IC50 (L1210) was 0.1 µg/mL (≈ 0.283 µM).
`O=C1c2ccncc2C(=O)c2c(NCCN3CCCC3)ccc(NCCN3CCCC3)c21` gave an IC50 (LoVo) of 0.5 µg/mL (≈ 1.15 µM), a T/C (P388) of 100% and an MTD [16] of 60 mg/kg/day. The Ratio [17] was 1.4, the IC50 (LoVo/DX (Homo sapiens)) was 0.7 µg/mL (≈ 1.61 µM) and the IC50 (L1210) was 0.09 µg/mL (≈ 0.208 µM).
`O=C1c2ccncc2C(=O)c2c(NCCOCCO)ccc(NCCOCCO)c21` gave an IC50 (LoVo) of 8.7 µg/mL (≈ 20.9 µM), a Ratio [17] of 31 and an IC50 (LoVo/DX (Homo sapiens)) of 267 µg/mL (≈ 642 µM).
